Reference: ChEMBL document CHEMBL4308840, “Identification of the First Synthetic Allosteric Modulator of the CB2 Receptors and Evidence of Its Efficacy for Neuropathic Pain Relief” (2018)
Active and inactive are the calls of the source.

Legend:
[1] = target: Cannabinoid receptor 1 (Homo sapiens) (UniProt P21554); experiment: Positive allosteric modulation of human CB1R expressed in CHO cell membranes assessed as increase in [3H]CP55940 binding at 100 nM after 60 mins by liquid scintillation spectrometric method
Method in brief: (§1)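 Membranes (50 µg protein) from CHO cells stably expressing human CB1R or CB2R, incubated with 0.7 nM [3H]CP55940 in 50 mM Tris binding buffer with 0.1% BSA, pH 7.4, at 37 °C for 60 min. Vehicle 0.1% DMSO. Ended with ice-cold buffer and vacuum filtration through GF/B filters, then liquid scintillation counting. Specific binding is total minus binding with 1 µM unlabelled CP55940. Six independent experiments, each in duplicate.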

[2] = target: Cannabinoid receptor 1 (Homo sapiens) (UniProt P21554); experiment: Positive allosteric modulation of human CB1R expressed in CHO cell membranes assessed as increase in [3H]CP55940 binding up to 1 uM after 60 mins by liquid scintillation spectrometric method relative to control
[3] = target: Cannabinoid receptor 1 (Homo sapiens) (UniProt P21554); experiment: Positive allosteric modulation of human CB1R expressed in CHO cell membranes assessed as increase in [3H]CP55940 binding at 10 uM after 60 mins by liquid scintillation spectrometric method
[4] = target: Cannabinoid receptor 2 (Homo sapiens) (UniProt P34972); experiment: Positive allosteric modulation of human CB2R expressed in CHO cell membranes assessed as increase in [3H]CP55940 binding after 60 mins by liquid scintillation spectrometric method; method in brief: as §1
[5] = target: Cannabinoid receptor 1 (Homo sapiens) (UniProt P21554); experiment: Allosteric modulation of human CB1R expressed in CHO cell membranes assessed as effect on CP55940-stimulated [35S]GTPgammaS binding at 100 nM after 90 mins by liquid scintillation counting method; type: functional
Method in brief: (§2)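 Membranes (1 mg/ml) from CHO cells stably expressing human CB1R or CB2R. Incubated with 0.1 nM [35S]GTPγS and 30 µM GDP in 50 mM Tris, 10 mM MgCl2, 100 mM NaCl, 0.2 mM EDTA, 1 mM DTT, pH 7.4, 0.1% DMSO, 30 °C for 90 min. Filtered on GF/B; scintillation counting. Duplicates; six experiments for CB1R, twelve for CB2R with CP55940.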

[6] = target: Cannabinoid receptor 2 (Homo sapiens) (UniProt P34972); experiment: Positive allosteric modulation of human CB2R expressed in CHO cell membranes assessed as increase in CP55940-stimulated [35S]GTPgammaS binding at 100 nM after 90 mins by liquid scintillation counting method; type: functional; method in brief: as §2
[7] = target: Cannabinoid receptor 2 (Homo sapiens) (UniProt P34972); experiment: Inhibition of [35S]GTPgammaS binding to human CB2R expressed in CHO cell membranes at 100 nM after 90 mins by liquid scintillation counting method; type: functional; method in brief: as §2
[8] = target: Cannabinoid receptor 2 (Homo sapiens) (UniProt P34972); experiment: Stimulation of [35S]GTPgammaS binding to human CB2R expressed in CHO cell membranes at 100 nM after 90 mins by liquid scintillation counting method; type: functional; method in brief: as §2
[9] = target: Cannabinoid receptor 2 (Homo sapiens) (UniProt P34972); experiment: Positive allosteric modulation of human CB2R expressed in CHO cell membranes assessed as increase in 2-AG-stimulated [35S]GTPgammaS binding at 100 nM after 90 mins by liquid scintillation counting method; type: functional; method in brief: as §2
[10] = target: Cannabinoid receptor 2 (Homo sapiens) (UniProt P34972); experiment: Positive allosteric modulation of human CB2R expressed in CHO cell membranes assessed as increase in AEA-stimulated [35S]GTPgammaS binding at 100 nM after 90 mins by liquid scintillation counting method; type: functional; method in brief: as §2
[11] = target: Cannabinoid receptor 2 (Homo sapiens) (UniProt P34972); experiment: Positive allosteric modulation of human CB2R expressed in CHO cell membranes assessed as decrease in [3H]CP55940 dissociation at 100 nM up to 2 hrs by liquid scintillation spectrometric method
Method in brief: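 Human CB2R CHO membranes (50 µg protein) were used for [3H]CP55940 dissociation in Tris buffer with 0.1% BSA, pH 7.4, with or without 100 nM test compound. Dissociation followed 0.5–120 min at 25 °C; filtration and scintillation counting. Nonspecific binding taken with 1 µM unlabelled ligand. Four experiments in duplicate.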

[12] = target: T1, Monoglyceride lipase (Homo sapiens) (UniProt Q99685); experiment: Inhibition of recombinant human MAGL at <10 uM using 4-NPA as substrate after 30 mins by colorimetric method
T1 sequence (whole entry): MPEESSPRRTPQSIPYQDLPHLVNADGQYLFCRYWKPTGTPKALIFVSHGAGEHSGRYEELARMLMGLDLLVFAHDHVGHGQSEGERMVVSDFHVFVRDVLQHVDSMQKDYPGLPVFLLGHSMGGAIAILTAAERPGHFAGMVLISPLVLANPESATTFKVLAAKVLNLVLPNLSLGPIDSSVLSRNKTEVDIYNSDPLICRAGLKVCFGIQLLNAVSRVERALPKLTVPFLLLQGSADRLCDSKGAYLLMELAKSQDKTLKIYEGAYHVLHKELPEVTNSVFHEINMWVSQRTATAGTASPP
Method in brief: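 Human recombinant MAGL, 11 ng/well, with 100 µM (final) 4-nitrophenylacetate in 10 mM Tris pH 7.2, 1 mM EDTA, 0.1 mg/ml BSA, at room temperature for 30 min. 4-Nitrophenol release read at 405 nm. Controls were no-compound and no-enzyme reactions.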

Mus musculus [13] = experiment: Antinociceptive activity in CD-1 albino mouse model of oxaliplatin-induced neuropathic pain assessed as increase in licking latency at 5 to 10 mg/kg, po treated on day 15 post oxaliplatin treatment and measured at 30 to 60 mins post dose by cold plate test; type: functional, organism-based
Method in brief: (§3)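 Male CD-1 mice (22–25 g) received oxaliplatin 2.4 mg kg-1 i.p. in 5% glucose on days 1-2, 5-9 and 12-14; controls got vehicle. On day 15, a single oral dose in 1% carboxymethylcellulose was given. Cold plate held at 4 °C; latency to first hind-paw licking recorded, 60 s cut-off, at 15, 30, 45, 60 and 75 min. n=16 mice over 2 sets; one-way ANOVA with Bonferroni.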

Mus musculus [14] = experiment: Antinociceptive activity in CD-1 albino mouse model of oxaliplatin-induced neuropathic pain assessed as licking latency time at 20 mg/kg, po treated on day 15 post oxaliplatin treatment and measured up to 15 mins post dose by cold plate test (reference value: 9.7 +/- 0.9 secs); type: functional; method in brief: as §3
Mus musculus [15] = experiment: Antinociceptive activity in CD-1 albino mouse model of oxaliplatin-induced neuropathic pain assessed as licking latency time at 20 mg/kg, po treated on day 15 post oxaliplatin treatment and measured at 60 mins post dose by cold plate test (reference value: 9.7 +/- 0.9 secs); type: functional; method in brief: as §3
Mus musculus [16] = experiment: Antinociceptive activity in CD-1 albino mouse model of oxaliplatin-induced neuropathic pain assessed as increase in licking latency at 1 to 10 mg/kg, po treated 15 mins after MAGL inhibitor trans-(1-(1-(1H-1,2,4-Triazole-1-carbonyl)piperidin-4-yl)-4-benzo[d][1,3]dioxol-5-yl)-3-(4-fluorophenyl)azetidin-2-one treatment on day 15 post oxaliplatin treatment and measured up to 75 mins post dose by cold plate test; type: functional
Method in brief: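 Oxaliplatin model in male CD-1 mice: 2.4 mg kg-1 i.p. in 5% glucose on days 1-2, 5-9 and 12-14, tested day 15. MAGL inhibitor F 1 mg kg-1 p.o. was combined with oral test dosing, both in 1% carboxymethylcellulose. Cold plate latency at 4 °C, 60 s cut-off, read 15–75 min after dosing. 16 mice over 2 sets; ANOVA/Bonferroni; synergy by Chou-Talalay combination index.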

Mus musculus [17] = experiment: Antinociceptive activity in CD-1 albino mouse model of oxaliplatin-induced neuropathic pain assessed as increase in licking latency at 20 mg/kg, po treated 15 mins after CB1R antagonist SR141716A treatment on day 15 post oxaliplatin treatment and measured up to 75 mins post dose by cold plate test; type: functional, organism-based
Method in brief: (§4)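 Male CD-1 mice on day 15 after oxaliplatin (2.4 mg kg-1 i.p., days 1-2, 5-9, 12-14) received the selective antagonist i.p., then the oral test dose. Cold plate at 4 °C with 60 s cut-off, licking latency read 15, 30, 45, 60 and 75 min post dose. 16 mice in 2 sets; ANOVA with Bonferroni.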

Mus musculus [18] = experiment: Antinociceptive activity in CD-1 albino mouse model of oxaliplatin-induced neuropathic pain assessed as increase in licking latency at 20 mg/kg, po treated 15 mins after CB2R antagonist SR144528 treatment on day 15 post oxaliplatin treatment and measured up to 75 mins post dose by cold plate test; type: functional, organism-based; method in brief: as §4
[19] = target: Cannabinoid receptor 1 (Homo sapiens) (UniProt P21554); experiment: Displacement of [3H]CP55940 from human CB1R expressed in CHO cell membranes at 100 nM after 60 mins by liquid scintillation spectrometric method; method in brief: as §1

Sequence of Cannabinoid receptor 1 (Homo sapiens) (P21554 whole entry): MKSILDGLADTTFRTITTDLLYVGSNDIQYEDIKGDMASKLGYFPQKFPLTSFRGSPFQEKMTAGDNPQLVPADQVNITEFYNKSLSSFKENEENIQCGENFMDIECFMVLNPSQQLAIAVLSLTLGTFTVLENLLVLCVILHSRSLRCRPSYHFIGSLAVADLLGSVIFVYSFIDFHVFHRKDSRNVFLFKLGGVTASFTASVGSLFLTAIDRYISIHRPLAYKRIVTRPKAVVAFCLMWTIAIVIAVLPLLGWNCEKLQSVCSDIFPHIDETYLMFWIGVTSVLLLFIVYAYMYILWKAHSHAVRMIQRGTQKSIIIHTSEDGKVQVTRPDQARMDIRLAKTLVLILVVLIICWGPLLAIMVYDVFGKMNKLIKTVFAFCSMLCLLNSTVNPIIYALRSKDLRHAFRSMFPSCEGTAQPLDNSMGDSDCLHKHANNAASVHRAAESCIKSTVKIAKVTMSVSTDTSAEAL
Sequence of Cannabinoid receptor 2 (Homo sapiens) (P34972 whole entry): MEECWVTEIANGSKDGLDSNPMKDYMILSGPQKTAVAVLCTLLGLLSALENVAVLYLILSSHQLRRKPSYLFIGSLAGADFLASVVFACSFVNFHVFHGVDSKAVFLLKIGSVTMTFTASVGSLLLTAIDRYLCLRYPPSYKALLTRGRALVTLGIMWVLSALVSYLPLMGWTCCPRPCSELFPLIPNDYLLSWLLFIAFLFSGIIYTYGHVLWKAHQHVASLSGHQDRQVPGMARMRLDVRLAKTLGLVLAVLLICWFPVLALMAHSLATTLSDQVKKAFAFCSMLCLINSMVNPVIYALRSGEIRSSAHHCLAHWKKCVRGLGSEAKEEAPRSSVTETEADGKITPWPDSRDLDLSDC

## Cc1c(Br)cn(Cc2ccc(F)cc2)c(=O)c1NC(=O)C1CCCCCC1
[1]
  Activity: Active
[2]
  Activity: 40%
[3]
  Activity: inactive
[4]
  Activity: Active
[5]
  Activity: inactive
[6]
  Activity: Active
[7]
  inhibition: inactive
[8]
  Activity: inactive
[9]
  Activity: Active
[10]
  Activity: inactive
[11]
  Activity: Active
[12]
  inhibition: inactive
Mus musculus [13]
  Activity: Active
Mus musculus [14]
  Time: 0.5 min
Mus musculus [15]
  Time: 0.75 min
Mus musculus [16]
  CI: 0.2012
Mus musculus [17]
  Activity: Active
Mus musculus [18]
  Activity: inactive

## COc1ccc(-c2cc(NC(=O)C3CCCCCC3)c(=O)n(Cc3ccc(F)cc3)c2C)cc1
[1]
  Activity: Active
[4]
  Activity: inactive

## Cc1ccc(NC(=O)C2CCCCCC2)c(=O)n1Cc1ccc(F)cc1
[19]
  inhibition: Active
[4]
  Activity: inactive

## Cc1ccn(Cc2ccc(F)cc2)c(=O)c1NC(=O)C1CCCCCC1
[19]
  inhibition: Active
[4]
  Activity: inactive

## Cc1c(F)cc(NC(=O)C2CCCCCC2)c(=O)n1Cc1ccc(F)cc1
[1]
  Activity: Active
[4]
  Activity: inactive

## Cc1c(Cl)cn(Cc2ccc(F)cc2)c(=O)c1NC(=O)C1CCCCCC1
[1]
  Activity: Active
[4]
  Activity: inactive

## COc1ccc(-c2cn(Cc3ccc(F)cc3)c(=O)c(NC(=O)C3CCCCCC3)c2C)cc1
[1]
  Activity: Active
[4]
  Activity: inactive

## O=C(Nc1c(O)c(Br)cn(Cc2ccc(F)cc2)c1=O)C1CCCCCC1
[1]
  Activity: Active
[4]
  Activity: Active

## Cc1c(-c2ccccc2)cn(Cc2ccc(F)cc2)c(=O)c1NC(=O)C1CCCCCC1
[1]
  Activity: Active
[4]
  Activity: inactive

## Cc1c(Br)c[nH]c(=O)c1NC(=O)C1CCCCCC1
[19]
  inhibition: Active
[4]
  Activity: inactive

## Cc1c(Br)cc(NC(=O)C2CCCCCC2)c(=O)n1Cc1ccc(F)cc1
[1]
  Activity: Active
[4]
  Activity: inactive

## Cc1c(-c2ccccc2)cc(NC(=O)C2CCCCCC2)c(=O)n1Cc1ccc(F)cc1
[1]
  Activity: Active
[4]
  Activity: inactive

## Cc1c(Cl)cc(NC(=O)C2CCCCCC2)c(=O)n1Cc1ccc(F)cc1
[19]
  inhibition: Active
[4]
  Activity: inactive
